Laboratory results taken from ChEMBL document CHEMBL1131093, “ATP-Citrate lyase as a target for hypolipidemic intervention. 2. Synthesis and evaluation of (3R,5S)-omega-substituted-3-carboxy-3, 5-dihydroxyalkanoic acids and their gamma-lactone prodrugs as inhibitors of the enzyme in vitro and in vivo” (J Med Chem, 1998).
Several values for one entry are separate records, joined by “and”; a condition that tells them apart may be missing. Equal values may be shown once.

How the values were obtained:
Parameters in all cases: scale not given: the % may be the effect or the level left
HepG2 [1] = assay: (§1) Inhibition of fatty acid synthesis in HepG2 cells was measured at 10 uM concentration.; format: functional, Homo sapiens
Summary of the method: (§2)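 Compounds were applied to HepG2 cells as their γ-lactone prodrugs. De novo cholesterol synthesis, fatty acid synthesis and cellular ATP levels were each expressed as % of control. Significance was marked at p < 0.001.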

HepG2 [2] = assay: Inhibition of cholesterol synthesis in HepG2 cells was measured at 10 uM concentration.; format: functional, Homo sapiens; summary of the method: as §2
HepG2 [3] = assay: Inhibition of fatty acid synthesis in HepG2 cells was measured at 3 uM concentration.; format: functional, Homo sapiens; summary of the method: as §2
HepG2 [4] = assay: as §1; format: functional, Homo sapiens; summary of the method: as §2; remark: listed apart in the source
HepG2 [5] = assay: Inhibition of ATP levels in HepG2 cells was measured at 10 uM concentration.; format: functional, Homo sapiens; summary of the method: as §2
HepG2 [6] = assay: Inhibition of ATP levels in HepG2 cells was measured at 30 uM concentration.; format: functional, Homo sapiens; summary of the method: as §2
HepG2 [7] = assay: Inhibition of ATP levels in HepG2 cells was measured at 3 uM concentration.; format: functional, Homo sapiens; summary of the method: as §2
HepG2 [8] = assay: Inhibition of cholesterol synthesis in HepG2 cells was measured at 3 uM concentration.; format: functional, Homo sapiens; summary of the method: as §2
HepG2 [9] = assay: Inhibition of cholesterol synthesis in HepG2 cells was measured at 100 uM concentration.
HepG2 [10] = assay: Inhibition of ATP levels in HepG2 cells was measured at 300 uM concentration.; format: functional, Homo sapiens; summary of the method: as §2
HepG2 [11] = assay: Inhibition of fatty acid synthesis in HepG2 cells was measured at 300 uM concentration.; format: functional, Homo sapiens; summary of the method: as §2
HepG2 [12] = assay: Inhibition of fatty acid synthesis in HepG2 cells was measured at 1000 uM concentration.; format: functional, Homo sapiens; summary of the method: as §2
HepG2 [13] = assay: Inhibition of cholesterol synthesis in HepG2 cells was measured at 300 uM concentration.; format: functional, Homo sapiens; summary of the method: as §2
HepG2 [14] = assay: Inhibition of fatty acid synthesis in HepG2 cells was measured at 100 uM concentration.
HepG2 [15] = assay: Inhibition of cholesterol synthesis in HepG2 cells was measured at 1000 uM concentration.; format: functional, Homo sapiens; summary of the method: as §2
HepG2 [16] = assay: Inhibition of ATP levels in HepG2 cells was measured at 1000 uM concentration.; format: functional, Homo sapiens; summary of the method: as §2
HepG2 [17] = assay: Inhibition of fatty acid synthesis in HepG2 cells was measured at 5 uM concentration.; format: functional, Homo sapiens; summary of the method: as §2
HepG2 [18] = assay: Inhibition of cholesterol synthesis in HepG2 cells was measured at 5 uM concentration.; format: functional, Homo sapiens; summary of the method: as §2
HepG2 [19] = assay: (§3) Inhibition of fatty acid synthesis in HepG2 cells was measured at 15 uM concentration.; format: functional, Homo sapiens; summary of the method: as §2
HepG2 [20] = assay: Inhibition of fatty acid synthesis in HepG2 cells was measured at 30 uM concentration.; format: functional, Homo sapiens; summary of the method: as §2
HepG2 [21] = assay: Inhibition of ATP levels in HepG2 cells was measured at 5 uM concentration.; format: functional, Homo sapiens; summary of the method: as §2
HepG2 [22] = assay: Inhibition of cholesterol synthesis in HepG2 cells was measured at 30 uM concentration.; format: functional, Homo sapiens; summary of the method: as §2
HepG2 [23] = assay: Inhibition of ATP levels in HepG2 cells was measured at 15 uM concentration.; format: functional, Homo sapiens; summary of the method: as §2
HepG2 [24] = assay: Inhibition of cholesterol synthesis in HepG2 cells was measured at 15 uM concentration.; format: functional, Homo sapiens; summary of the method: as §2
HepG2 [25] = assay: as §3; format: functional, Homo sapiens; summary of the method: as §2; remark: listed apart in the source

With `O=C(O)C[C@@]1(O)C[C@@H](CCCCCCc2ccc(Cl)cc2-c2ccccc2)OC1=O` the Control (HepG2 [1]) was 88%, the Control (HepG2 [2]) was 65% and 60% and the Control (HepG2 [3]) was 108%. For the same compound, the Control (HepG2 [4]) was 75%, the Control (HepG2 [5]) was 96% and 100% and the Control (HepG2 [6]) was 95%. The Control (HepG2 [7]) was 98% and the Control (HepG2 [8]) was 101%.
`O=C(O)C[C@@](O)(C(=O)O)[C@H](O)C(=O)O` showed a Control (HepG2 [9]) of 110%, a Control (HepG2 [10]) of 103% and a Control (HepG2 [11]) of 79%. For the same compound, the Control (HepG2 [12]) was 57%, the Control (HepG2 [13]) was 40% and the Control (HepG2 [14]) was 87%. For the same compound, the Control (HepG2 [15]) was 15% and the Control (HepG2 [16]) was 104%.
`O=C(O)C[C@@]1(O)C[C@@H](CCCCCCc2ccc(Cl)cc2Cl)OC1=O` (stereo in doubt; (-)-77) showed a Control (HepG2 [17]) of 123%, a Control (HepG2 [18]) of 105% and a Control (HepG2 [19]) of 90%. The Control (HepG2 [20]) was 39%, the Control (HepG2 [21]) was 101% and the Control (HepG2 [22]) was 9%. The Control (HepG2 [23]) was 99% and 98%, the Control (HepG2 [6]) was 98% and the Control (HepG2 [24]) was 37% and 33%. The Control (HepG2 [25]) was 82%.
